Results as given in ChEMBL document CHEMBL4017509, “A Dual Modulator of Farnesoid X Receptor and Soluble Epoxide Hydrolase To Counter Nonalcoholic Steatohepatitis” (J Med Chem, 2017).
Activity calls are given as the source filed them. No cut-off for these calls is given here.

Assays:
[1] = biological target: T1, Bile acid receptor (Homo sapiens) (UniProt Q96RI1); test: Transactivation of FXR in human HepG2 cells assessed as SHP mRNA expression at 1 uM after 8 to 16 hrs by SYBR green based qRT-PCR analysis relative to DMSO control; format: cell-based
T1 sequence (whole entry): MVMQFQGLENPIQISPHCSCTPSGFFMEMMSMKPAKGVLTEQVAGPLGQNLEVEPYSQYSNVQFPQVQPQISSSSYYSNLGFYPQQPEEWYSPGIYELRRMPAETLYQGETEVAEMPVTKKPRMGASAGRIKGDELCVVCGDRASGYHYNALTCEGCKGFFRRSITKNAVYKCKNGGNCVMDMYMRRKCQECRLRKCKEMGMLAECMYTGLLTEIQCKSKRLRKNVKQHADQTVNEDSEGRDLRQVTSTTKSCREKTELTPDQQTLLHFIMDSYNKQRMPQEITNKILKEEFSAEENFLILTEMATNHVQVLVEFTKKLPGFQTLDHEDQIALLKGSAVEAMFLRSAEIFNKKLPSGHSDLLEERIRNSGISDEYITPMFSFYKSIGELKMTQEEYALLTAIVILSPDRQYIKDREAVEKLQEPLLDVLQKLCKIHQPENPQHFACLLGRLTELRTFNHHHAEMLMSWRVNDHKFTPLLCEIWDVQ
Outline: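 HepG2 cells incubated with test compound (0.1 and 1 μM) or 0.1% DMSO for 8 or 16 h, washed in cold PBS, RNA extracted; target mRNA by SYBR Green qRT-PCR, duplicate samples, ≥4 independent experiments; comparative ΔΔCt with GAPDH reference, vehicle set as 100%.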

Liver = test: Drug metabolism in Sprague-Dawley rat liver microsomes assessed as 4-tert-butyl-N-(2-chloro-4-(methylsulfonamido)benzyl)-3-hydroxybenzamide formation at 10 uM preincubated with NADPH regenerating system for 5 mins followed by addition of liver microsomes by LC-MS/MS method; format: ADME, microsome
[2] = biological target: Oxysterols receptor LXR-alpha (Homo sapiens) (UniProt Q13133); test: Transactivation of human GAL4-fused LXRalpha ligand binding domain expressed in […] cells at 10 uM after 12 to 14 hrs by dual-glo luciferase reporter gene assay; format: cell-based
Sequence of Oxysterols receptor LXR-alpha (Homo sapiens) (Q13133 whole entry, the tested form may be a part): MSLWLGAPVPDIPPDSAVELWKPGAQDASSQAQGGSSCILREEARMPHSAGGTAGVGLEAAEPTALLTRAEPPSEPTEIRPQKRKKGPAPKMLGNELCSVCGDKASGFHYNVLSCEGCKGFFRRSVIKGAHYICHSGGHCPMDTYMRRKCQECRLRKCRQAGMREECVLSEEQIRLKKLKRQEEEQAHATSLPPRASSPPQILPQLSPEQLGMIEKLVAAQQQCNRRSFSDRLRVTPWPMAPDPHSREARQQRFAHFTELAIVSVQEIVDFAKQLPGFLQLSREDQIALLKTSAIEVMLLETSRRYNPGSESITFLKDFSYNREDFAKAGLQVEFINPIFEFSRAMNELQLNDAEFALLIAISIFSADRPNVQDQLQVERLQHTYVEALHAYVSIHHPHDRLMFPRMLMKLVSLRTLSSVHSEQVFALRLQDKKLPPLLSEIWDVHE
Outline: (§1)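 HEK293T cells in DMEM/10% FCS, Opti-MEM before Lipofectamine LTX transfection with pFR-Luc reporter, pRL-SV40 and pFA-CMV GAL4–LBD plasmid. 5 h later compound in 0.1% DMSO, Opti-MEM, overnight (12−14 h). Dual luciferase; firefly/renilla ×1000 = RLU, fold over DMSO control; triplicates, ≥3 independent repeats.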

[3] = biological target: T2, Bifunctional epoxide hydrolase 2 (Homo sapiens) (UniProt P34913); test: Inhibition of sEH in human HuT-78 cells assessed as reduction in Pam3CSK4-stimulated TNFalpha release preincubated for 24 hrs followed by Pam3CSK4 addition measured after 18 hrs by ELISA; format: cell-based
T2 sequence (whole entry): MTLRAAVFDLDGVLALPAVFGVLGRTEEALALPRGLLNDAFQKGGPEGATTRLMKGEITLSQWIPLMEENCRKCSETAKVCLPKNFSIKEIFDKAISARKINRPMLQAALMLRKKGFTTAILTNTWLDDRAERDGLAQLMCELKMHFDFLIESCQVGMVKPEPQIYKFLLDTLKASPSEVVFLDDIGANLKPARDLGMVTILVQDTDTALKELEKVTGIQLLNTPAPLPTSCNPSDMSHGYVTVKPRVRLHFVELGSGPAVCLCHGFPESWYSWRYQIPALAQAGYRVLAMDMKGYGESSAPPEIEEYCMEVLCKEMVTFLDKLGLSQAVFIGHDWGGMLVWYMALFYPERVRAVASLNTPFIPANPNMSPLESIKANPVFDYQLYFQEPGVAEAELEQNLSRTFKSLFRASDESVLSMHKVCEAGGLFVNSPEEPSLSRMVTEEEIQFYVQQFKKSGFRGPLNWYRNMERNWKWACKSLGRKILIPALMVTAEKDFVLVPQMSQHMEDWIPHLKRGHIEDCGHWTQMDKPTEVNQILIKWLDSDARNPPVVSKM
Outline: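 HuT-78 cells in RPMI 1640 with 10% heat-inactivated FCS, 2.0 × 10^6 cells/well, exposed to compound (0.1% DMSO) for 24 h; medium then replaced with fresh compound plus Pam3CSK4 20 ng/mL for 18 h; supernatant TNFα measured by ELISA (absorbance 450 nm); each concentration repeated independently at least three times.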

[4] = Half life in C57BL/6JRj mouse at 10 mg/kg, po measured up to 480 mins post dose by LC-MS analysis; format: ADME, organism-based; details: in vivo
Outline: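 Male C57BL/6JRj mice (23−26 g), six dosed once orally at 10 mg/kg in water with 1% HPMC/Tween 80 (99:1), three vehicle. Tail-vein blood (20 μL) at 15, 30, 60, 120, 240 and 480 min, last by retro-orbital puncture. Blood spiked, acetonitrile precipitation with griseofulvin internal standard, LC−MS on phenyl-hexyl column. Noncompartmental PK analysis.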

[5] = biological target: Oxysterols receptor LXR-beta (Homo sapiens) (UniProt P55055); test: Transactivation of human GAL4-fused LXRbeta ligand binding domain expressed in […] cells at 10 uM after 12 to 14 hrs by dual-glo luciferase reporter gene assay; format: cell-based; outline: as §1
Sequence of Oxysterols receptor LXR-beta (Homo sapiens) (P55055 whole entry, the tested form may be a part): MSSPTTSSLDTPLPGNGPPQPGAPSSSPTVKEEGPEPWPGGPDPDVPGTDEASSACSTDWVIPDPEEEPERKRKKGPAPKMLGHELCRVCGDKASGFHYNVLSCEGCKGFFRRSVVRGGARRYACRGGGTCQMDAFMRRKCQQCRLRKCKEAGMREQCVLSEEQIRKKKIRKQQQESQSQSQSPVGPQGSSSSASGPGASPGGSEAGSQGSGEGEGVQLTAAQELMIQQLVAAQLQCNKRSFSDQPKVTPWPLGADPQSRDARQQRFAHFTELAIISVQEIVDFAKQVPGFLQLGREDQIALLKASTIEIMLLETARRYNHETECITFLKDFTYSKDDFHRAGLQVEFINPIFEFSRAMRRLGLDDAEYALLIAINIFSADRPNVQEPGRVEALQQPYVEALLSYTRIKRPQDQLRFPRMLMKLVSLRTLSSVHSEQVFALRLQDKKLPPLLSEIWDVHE

[6] = biological target: G-protein coupled bile acid receptor 1 (Homo sapiens) (UniProt Q8TDU6); test: Antagonist activity at TGR5 (unknown origin) at 10 uM
Sequence of G-protein coupled bile acid receptor 1 (Homo sapiens) (Q8TDU6 whole entry): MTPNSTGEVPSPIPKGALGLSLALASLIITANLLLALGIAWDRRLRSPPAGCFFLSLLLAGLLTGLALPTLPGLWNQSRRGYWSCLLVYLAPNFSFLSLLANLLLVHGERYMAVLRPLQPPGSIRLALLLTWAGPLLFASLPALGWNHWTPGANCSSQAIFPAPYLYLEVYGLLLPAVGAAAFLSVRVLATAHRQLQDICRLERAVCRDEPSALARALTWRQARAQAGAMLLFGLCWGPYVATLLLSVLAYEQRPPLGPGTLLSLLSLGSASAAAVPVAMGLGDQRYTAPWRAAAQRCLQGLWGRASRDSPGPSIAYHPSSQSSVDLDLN

[7] = biological target: T2, Bifunctional epoxide hydrolase 2 (Homo sapiens); details: 0.01 uM

## CC(C)(C)c1ccc(C(=O)NCc2ccc(NS(C)(=O)=O)cc2Cl)cc1
[1]
  Activity: 317%
Liver
  Drug metabolism: Metabolite_Notdetected
[2]
  Activity: inactive
[3]
  inhibition: Active
[4]
  half-life: 42 min
[5]
  Activity: inactive
[6]
  inhibition: inactive
[7]
  inhibition: inactive
